This is an account of results in ChEMBL document CHEMBL3286252, “Synthesis, biological evaluation and structure-activity relationship of new GABA uptake inhibitors, derivatives of 4-aminobutanamides” (Eur J Med Chem, 2014).

Calls of active or inactive are those of the source.

The test system of data set [1] is Mus musculus. The data set can be described thus: Anticonvulsant activity against pentylenetetrazole-induced seizure in albino Swiss (CD-1) mouse assessed as decrease in mortality rate at 30 mg/kg, ip administered 60 mins prior to PTZ challenge. The format is functional, organism-based. Also on record: dose 30 mg/kg. In short, it runs like this: (§1)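 Male CD-1 mice (18–22 g) given compound or vehicle i.p. 60 min before PTZ 100 mg/kg s.c. Each mouse was then caged alone and watched for 30 min for clonic seizures, meaning whole-body clonus lasting >3 s with loss of righting reflex. Recorded: latency to first clonus, number of seizure episodes, and deaths within 30 min. Analysis: ANOVA/Dunnett or t-test; mortality by Fisher's exact test; 7–10 mice per group.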

The subject of data set [2] is Mus musculus. Nature of the data set: Anticonvulsant activity in albino Swiss (CD-1) mouse assessed as decrease in animals with tonic hind limb extensions at 100 mg/kg by maximal electroshock test. The format is functional. The note with it: Hindlimb. Summed up: (§2)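 Mice received a 25 mA, 0.2 s stimulus through auricular electrodes. The endpoint was tonic extension of the hind limbs after a single shock, scored in vehicle- and drug-treated groups.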

Data set [3] is described as follows: Toxicity in albino Swiss (CD-1) mouse assessed as mortality at 100 mg/kg measured after electroshock exposure. Type of data set: organism-based. The conditions noted are these: in vivo, read-out: Activity. Also noted: dose 100 mg/kg. In short, it runs like this:
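Male CD-1 mice given 100 mg/kg i.p. 60 min before the maximal electroshock test. Stimulus 25 mA for 0.2 s through auricular electrodes; endpoint tonic hind-limb extension. Deaths after the shock compared with the vehicle group.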

Data set [4] relates to Mus musculus. Nature of the data set: Anticonvulsant activity in albino Swiss (CD-1) mouse assessed as protection against electrically-induced tonic hind limb extension at 30 mg/kg by maximal electroshock test. Type of data set: functional, organism-based. Also on record: dose 30 mg/kg. The note with it: Hindlimb. Summed up:
as §2

Data set [5] has as its system Mus musculus. The data set can be described thus: Anticonvulsant activity against pentylenetetrazole-induced seizure in albino Swiss (CD-1) mouse assessed as delay in onset of seizures at 15 mg/kg, ip administered 60 mins prior to PTZ challenge. Type of data set: functional. The note with it: route intraperitoneal. In short, it runs like this: as §1
Data set [6] concerns Mus musculus. Nature of the data set: Antinociceptive activity in albino Swiss (CD-1) mouse assessed as latency time to pain reaction at 30 mg/kg, ip by hot plate test (reference value: 13.9 +/- 1.2 secs). Type of data set: functional. The conditions noted are these: route intraperitoneal.
Data set [7] concerns Mus musculus. The data set can be described thus: Anticonvulsant activity against pilocarpine-induced seizure in albino Swiss (CD-1) mouse assessed as prolongation of latency time to death at 70 mg/kg, ip administered 60 mins before pilocarpine challenge. Type of data set: functional. The conditions noted are these: route intraperitoneal. In short, it runs like this: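 Male CD-1 mice dosed i.p. with compound or vehicle (1% Tween 80). Scopolamine butylbromide 1 mg/kg i.p. given 45 min before pilocarpine; pilocarpine 400 mg/kg i.p. given 60 min after compound. Observed 1 h. Latency to tonic-clonic seizure and latency to death recorded, cut-off 60 min. 7–8 mice per group, mean ± SEM, Student's t-test against vehicle.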

In data set [8] the test system is Mus musculus. The data set can be described thus: Toxicity in albino Swiss (CD-1) mouse assessed as mortality at 100 mg/kg, ip measured after single electroconvulsive electroshock exposure. The format is organism-based. Also on record: dose 100 mg/kg, route intraperitoneal. The conditions noted are these: in vivo. In short, it runs like this: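 Male CD-1 mice given 100 mg/kg i.p. 60 min before electroconvulsive threshold testing. Groups shocked at graded currents to give 10–90% of animals with seizures; CS50 for tonic hind-limb extension estimated by log-probit. Mortality noted after a single electroconvulsive shock, compared with controls.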

For data set [9], the system named is Mus musculus. Nature of the data set: Anticonvulsant activity against pentylenetetrazole-induced seizure in albino Swiss (CD-1) mouse assessed as decrease in seizure episodes at 15 mg/kg, ip administered 60 mins prior to PTZ challenge. The note with it: route intraperitoneal. Type of data set: functional. Summed up:
as §1

For data set [10], the system named is Mus musculus. Nature of the data set: Anticonvulsant activity in albino Swiss (CD-1) mouse assessed as protection against seizures at 100 mg/kg, ip after 60 mins by electroconvulsive threshold test. The format is functional, organism-based. Also on record: dose 100 mg/kg.
The test system of data set [11] is Mus musculus. Nature of the data set: Anticonvulsant activity against pentylenetetrazole-induced seizure in albino Swiss (CD-1) mouse assessed as delay in onset of seizures at 30 mg/kg, ip administered 60 mins prior to PTZ challenge. Type of data set: functional. The note with it: route intraperitoneal. Summed up:
as §1

Data set [12] addresses Sodium- and chloride-dependent GABA transporter 1 (Mus musculus) (UniProt P31648). The data set can be described thus: Displacement of NO711 from mouse GAT1 expressed in HEK293 cells assessed as NO711 binding at 100 uM by LC-MS/MS analysis. Type of data set: cell-based.
The test system of data set [13] is Mus musculus. The data set can be described thus: Anticonvulsant activity against pilocarpine-induced seizure in albino Swiss (CD-1) mouse assessed as prolongation of latency time to seizures at 70 mg/kg, ip administered 60 mins before pilocarpine challenge. Type of data set: functional. The conditions noted are these: route intraperitoneal. Summed up: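 CD-1 mice received compound or vehicle (1% Tween 80) i.p. 60 min before pilocarpine 400 mg/kg i.p. Scopolamine butylbromide 1 mg/kg i.p. was given 45 min before pilocarpine. 7–8 mice per group; Student's t-test versus vehicle; mean ± SEM.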

Data set [14] deals with Mus musculus. Nature of the data set: Anticonvulsant activity in albino Swiss (CD-1) mouse assessed as current intensity required to induce 50% tonic hind limb extensions at 100 mg/kg, ip after 60 mins by electroconvulsive threshold test (reference value: 6.61 mA). The note with it: route intraperitoneal. Type of data set: functional, Hindlimb.
The subject of data set [15] is Mus musculus. The data set can be described thus: Anticonvulsant activity against pentylenetetrazole-induced seizure in albino Swiss (CD-1) mouse assessed as decrease in mortality rate at 30 to 100 mg/kg, ip administered 60 mins prior to PTZ challenge. Type of data set: functional, organism-based. In short, it runs like this:
as §1

Data set [16] relates to Mus musculus. Nature of the data set: Anticonvulsant activity against pentylenetetrazole-induced seizure in albino Swiss (CD-1) mouse assessed as prolongation of latency time to first seizure episode at 100 mg/kg, ip administered 60 mins prior to PTZ challenge. Type of data set: functional. The note with it: route intraperitoneal. Summed up: as §1
Data set [17] deals with Mus musculus. The data set can be described thus: Anticonvulsant activity against pentylenetetrazole-induced seizure in albino Swiss (CD-1) mouse assessed as decrease in seizure episodes at 100 mg/kg, ip administered 60 mins prior to PTZ challenge. The format is functional. The note with it: route intraperitoneal. In short, it runs like this: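 Male CD-1 mice, 18–22 g, given compound or vehicle i.p. 60 min before PTZ 100 mg/kg s.c. Each mouse observed alone for 30 min for clonic seizures: whole-body clonus over 3 s with loss of righting reflex. Read-outs: latency to first clonus, number of seizure episodes, and deaths within 30 min. Groups of 7–10 mice, compared with vehicle.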

The test system of data set [18] is Mus musculus. Nature of the data set: Anticonvulsant activity in albino Swiss (CD-1) mouse assessed as protection against electrically-induced tonic hind limb extension at 30 to 100 mg/kg measured after single electroshock by maximal electroshock test. Type of data set: functional, organism-based. The conditions noted are these: Hindlimb. In short, it runs like this: as §2

For data set [19], the system named is Mus musculus. Nature of the data set: Anticonvulsant activity against pentylenetetrazole-induced seizure in albino Swiss (CD-1) mouse assessed as prolongation of latency time to first seizure episode at 30 mg/kg, ip administered 60 mins prior to PTZ challenge. Also noted: dose 30 mg/kg. Type of data set: functional, organism-based. In short, it runs like this: as §1

Consider `NCCC(C(=O)NCc1ccc(Cl)cc1)N1CCN(C(c2ccccc2)c2ccccc2)CC1` (stereo unspecified), for which, in the data set on Mus musculus [1], the inhibition result is “Active”. The inhibition in vivo at 100 mg/kg with Mus musculus [2] turned out to be 44%. The mortality in [3] worked out at 65%. Also, the outcome in the data set with Mus musculus [4] and in the data set on Mus musculus [10] was inactive. In addition, the Activity with Mus musculus [5] was 58%; in the data set with Mus musculus [7], 71.1%; with Mus musculus [8] it was “Toxic”; with Mus musculus [11], 217%; in data set [12], 53%; in the data set on Mus musculus [13], 113.4%. In addition, the Time in the data set with Mus musculus [6] is 27.5 s. In addition, the inhibition in vivo at 15 mg/kg in the data set with Mus musculus [9] amounted to 58%.
As for `NCCC(C(=O)NCc1ccccc1Cl)N1CCN(C(c2ccccc2)c2ccccc2)CC1` (stereo unspecified), the CS50 in the data set on Mus musculus [14] is recorded as 6.22 mA. Besides, in the data set with Mus musculus [15], the inhibition result was “Active”. For the same compound, the Time in the data set with Mus musculus [6] came to 18.8 s. In addition, the Activity in the data set with Mus musculus [16] came to 100%; in data set [12] it was 55%. Also, in the data set with Mus musculus [17], the inhibition in vivo at 100 mg/kg was determined as 53%. The result in the data set with Mus musculus [18] and with Mus musculus [19] was inactive.
